Source: ChEMBL document CHEMBL1122203, “Potential tumor- or organ-imaging agents. 23. Sterol esters of iopanoic acid” (J Med Chem, 1982)

Assays:
Rattus norvegicus [1] = test: Evaluated for distribution at 0.5 hr after intravenous administration in liver of female Sprague Dawley rats; type: ADME, organism-based; conditions: in vivo
Summary of the method: (§1)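 Radioiodinated compound solubilized in Tween (2–3% clear solution) and given intravenously to adult female Sprague-Dawley rats, 200–250 g; 5–30 µCi per animal, 4–5 rats per group. Killed by exsanguination under ether anesthesia; organs blotted, adrenal cortex dissected from medulla, weighed samples gamma-counted (84% efficiency). Expressed as percent administered dose per gram tissue ± SEM.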

[2] = Percent parent compound extracted at 24 hours from plasma using CHCl3/CH3OH.; type: ADME, cell-free; conditions: read-out: Extracted
Summary of the method: (§2)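 Lipid extracts from plasma, adrenal cortex and liver taken at 0.5 or 24 h after iv dosing were run on TLC beside unlabeled ester reference (iodine vapor). Eluents were petroleum ether/diethyl ether 7:2 for the cholesteryl ester and benzene/ethyl acetate 9:1 for the others, developed 14.5 cm. Plates were cut into 1-cm strips and counted; parent given as percent of extractable radioactivity.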

[3] = Percent lipid extracted at 0.5 hr from adrenal […] using CHCl3/CH3OH.; type: ADME, tissue-based
Summary of the method: (§3)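 Same iv dosing of radioiodinated ester in Tween to female Sprague-Dawley rats. At 0.5 or 24 h, plasma, adrenal cortex and liver were extracted with CHCl3/CH3OH. Radioactivity in the lipid extract was counted and reported as percent of tissue radioactivity extractable, ± SE.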

[4] = Percent lipid extracted at 24 hours from adrenal cortex using CHCl3/CH3OH.; type: ADME, tissue-based; summary of the method: as §3
[5] = Percent lipid extracted at 24 hr from liver using CHCl3/CH3OH.; type: ADME, tissue-based; summary of the method: as §3
Rattus norvegicus [6] = test: Evaluated for distribution at 24 hours after intravenous administration in liver of female Sprague Dawley rats; type: ADME, organism-based; conditions: in vivo; summary of the method: as §1
Rattus norvegicus [7] = test: Evaluated for distribution at 24 hours after intravenous administration in adrenal cortex of female Sprague Dawley rats; type: ADME, organism-based; conditions: in vivo; summary of the method: as §1
Rattus norvegicus [8] = test: Evaluated for distribution at 24 hours after intravenous administration in thyroid of female Sprague Dawley rats; type: ADME, organism-based, Thyroid gland; conditions: in vivo; summary of the method: as §1
[9] = Percent lipid extracted at 0.5 hr from […] using CHCl3/CH3OH.; type: ADME, cell-free; summary of the method: as §3
[10] = Percent parent compound extracted at 0.5 hr from liver using CHCl3/CH3OH.; type: ADME, tissue-based; summary of the method: as §2
[11] = Percent parent compound extracted at 0.5 hr from plasma using CHCl3/CH3OH.; type: ADME, cell-free; conditions: read-out: Extracted; summary of the method: as §2
[12] = Percent lipid extracted at 24 hours from plasma using CHCl3/CH3OH.; type: ADME, cell-free; summary of the method: as §3
Rattus norvegicus [13] = test: Evaluated for distribution at 0.5 hr after intravenous administration in adrenal cortex of female Sprague Dawley rats; type: ADME, organism-based; conditions: in vivo; summary of the method: as §1
Rattus norvegicus [14] = test: Evaluated for distribution at 0.5 hr after intravenous administration in blood of female Sprague Dawley rats; type: ADME, organism-based; conditions: in vivo; summary of the method: as §1
[15] = Percent parent compound extracted at 0.5 hr from adrenal cortex using CHCl3/CH3OH.; type: ADME, tissue-based; summary of the method: as §2
[16] = Percent parent compound extracted at 24 hours from liver using CHCl3/CH3OH.; type: ADME, tissue-based; summary of the method: as §2
Rattus norvegicus [17] = test: Evaluated for distribution at 0.5 hr after intravenous administration in ovary of female Sprague Dawley rats; type: ADME, organism-based, Female gonad; conditions: in vivo; summary of the method: as §1
Rattus norvegicus [18] = test: Evaluated for distribution at 24 hours after intravenous administration in ovary of female Sprague Dawley rats; type: ADME, organism-based, Female gonad; conditions: in vivo; summary of the method: as §1
Rattus norvegicus [19] = test: Evaluated for distribution at 0.5 hr after intravenous administration in thyroid of female Sprague Dawley rats; type: ADME, organism-based, Thyroid gland; conditions: in vivo; summary of the method: as §1
Rattus norvegicus [20] = test: Evaluated for distribution at 24 hours after intravenous administration in blood of female Sprague Dawley rats; type: ADME, organism-based; conditions: in vivo; summary of the method: as §1
[21] = Percent lipid extracted at 0.5 hr from liver using CHCl3/CH3OH.; type: ADME, tissue-based; summary of the method: as §3
[22] = Percent parent compound extracted at 24 hours from adrenal cortex using CHCl3/CH3OH.; type: ADME, tissue-based; summary of the method: as §2

CCC(Cc1c(I)cc(I)c(N)c1I)C(=O)OC1CCC2(C)C(=CCC3C4CCC(=O)C4(C)CCC32)C1 (stereo unspecified)
Distribution (Rattus norvegicus [1]): 3.612% | remaining at 24 h [2]: 38% | Extracted [3]: 85.5% | Extracted [4]: 83.4% | Extracted [5]: 61.8% | Distribution (Rattus norvegicus [6]): 0.108% | Distribution (Rattus norvegicus [7]): 3.958% | Distribution (Rattus norvegicus [8]): 143.74% | Extracted [9]: 63.1% | Extracted [10]: 61.8% | remaining at 0.5 h [11]: 64.2% | Extracted [12]: 64.2% | Distribution (Rattus norvegicus [13]): 15.38% | Distribution (Rattus norvegicus [14]): 1.275% | Extracted [15]: 83.4% | Extracted [16]: 42.5% | Distribution (Rattus norvegicus [17]): 1.886% | Distribution (Rattus norvegicus [18]): 1.205% | Distribution (Rattus norvegicus [19]): 1.392% | Distribution (Rattus norvegicus [20]): 0.085% | Extracted [21]: 81.5% | Extracted [22]: 16.8%

CCC(Cc1c(I)cc(I)c(N)c1I)C(=O)OC1CCC2(C)C(=CCC3C2CCC2(C)C(C(C)CCCC(C)C)CCC32)C1 (stereo unspecified)
Distribution (Rattus norvegicus [1]): 4.035% | remaining at 24 h [2]: 96.1% | Extracted [3]: 83.1% | Extracted [4]: 92.1% | Extracted [5]: 91.2% | Distribution (Rattus norvegicus [6]): 6.59% | Distribution (Rattus norvegicus [7]): 11.029% | Distribution (Rattus norvegicus [8]): 3.571% | Extracted [9]: 83.4% | Extracted [10]: 97.8% | remaining at 0.5 h [11]: 96% | Extracted [12]: 85.8% | Distribution (Rattus norvegicus [13]): 4.9% | Distribution (Rattus norvegicus [14]): 5.191% | Extracted [15]: 96.9% | Extracted [16]: 97.8% | Distribution (Rattus norvegicus [17]): 5.161% | Distribution (Rattus norvegicus [18]): 24.542% | Distribution (Rattus norvegicus [19]): 0.868% | Distribution (Rattus norvegicus [20]): 0.696% | Extracted [21]: 87.2% | Extracted [22]: 96.9%

CCC(Cc1c(I)cc(I)c(N)c1I)C(=O)OC1CCC2(C)C(=CCC3C2CCC2(C)C(C(C)=O)CCC32)C1 (stereo unspecified)
Distribution (Rattus norvegicus [1]): 5.214% | remaining at 24 h [2]: 44.6% | Extracted [3]: 89.5% | Extracted [4]: 87.3% | Extracted [5]: 76.1% | Distribution (Rattus norvegicus [6]): 0.386% | Distribution (Rattus norvegicus [7]): 4.256% | Distribution (Rattus norvegicus [8]): 156.7% | Extracted [9]: 86.7% | Extracted [10]: 89.2% | remaining at 0.5 h [11]: 91.9% | Extracted [12]: 60% | Distribution (Rattus norvegicus [13]): 23.083% | Distribution (Rattus norvegicus [14]): 1.727% | Extracted [15]: 92.1% | Extracted [16]: 69.1% | Distribution (Rattus norvegicus [17]): 2.126% | Distribution (Rattus norvegicus [18]): 1.085% | Distribution (Rattus norvegicus [19]): 0.945% | Distribution (Rattus norvegicus [20]): 0.039% | Extracted [21]: 87.6% | Extracted [22]: 68.2%
